WT yeast gro inh – growth inhibition of WT yeast, mitochondrial fusion screen. inhibition, % at 10 µM. 190,000 compounds, 2.1% hits. mitochondrial fusion phenotypic screen, WT strain; in the data active = inhibition above about 58%; tested in S. cerevisiae
Yeast life ext – yeast lifespan extension; 130,000 compounds, 0.68% hits; AID 775; S. cerevisiae growth with nicotinamide, OD615; deaD strain in restrictive glucose medium; inhibition of the nicotinamide effect, % at 10 µM;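 active = inhibition above a set limit, placed 3 SD over the median of all compounds, cut at about 26% in these data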;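 note: 0% = nicotinamide-treated wells and 100% = cells grown without nicotinamide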
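Buffer or medium: CSMM-D glucose medium, restrictive; test system: modified budding yeast, DeaD strain; compound: single dose 10 µM compound, 0.25% DMSO; schedule: culture preincubation 4 h, compound exposure 48 h, both 30 °C; detection: optical density (absorbance) at 615 nm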
RAM network inh – yeast RAM network inhibition; S. cerevisiae dse1pr::URA3 reporter, 5-FOA growth OD615, 2 d; analog-sensitive cbk1-as2 kinase mutant strain; inhibition, % at 50 µM; 190,000 compounds, 1.8% hits;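 active = inhibition above a set limit, 3 SD over mean compound inhibition, cut at about 8.4% in these data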;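 note: 0% = DMSO-only wells with no growth and 100% = 10 µM 1-NA-PP1 full growth; inhibition rescues growth on 5-FOA so higher OD means more RAM inhibition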
Yeast growth inh – chemicals that inhibit yeast BB579 growth in restrictive medium (lifespan-shortening candidates); AID 804; inhibition, % at 10 µM; 140,000 compounds, 0.51% hits; S. cerevisiae BB579 growth, OD615, 48 h;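 active = inhibition above a set limit, 3 SD over the mean compound inhibition, cut at about 44% in these data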
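controls = amphotericin B 10 µg/mL, positive | assay system = DeaD yeast strain BB579 | schedule = 48 h compound exposure at 30 °C after 4 h preincubation | detection = OD615 turbidity measurement | medium = restrictive CSMM-D medium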
An asterisk follows results filed as active. Most compounds without a hit are left out; they make up all but 4.3% or so of the library.

How did CC(C)(CNC(=O)COc1ccccc1Cc1ccccc1)N1CCOCC1 do in these assays?
WT yeast gro inh: 7; RAM network inh: 3

How did CC(C)(C)C1C/C(=C/c2ccccn2)C(=O)/C(=C/c2ccccn2)C1 (centres undefined) do in these assays?
WT yeast gro inh: 69*; RAM network inh: 0

What do the screens show for `CCNC(=O)CC1C(=O)N(CC)C(=S)N1NC(=O)c1cccnc1` (centres undefined)?
WT yeast gro inh: -17; RAM network inh: 1

What do the screens show for `Cc1cccc(C(=O)NCc2nnc(SCC(=O)NC(C)c3ccccc3)n2C)c1` (centres undefined)?
WT yeast gro inh: -11; Yeast life ext: -6; RAM network inh: -1; Yeast growth inh: 1

Results for CC#C[C@]1(O)CC[C@H]2[C@@H]3CCC4=CC(=O)CCC4=C3[C@@H](c3ccc(N(C)C)cc3)C[C@@]21C ?
WT yeast gro inh: 87*; Yeast life ext: 2; RAM network inh: 3; Yeast growth inh: -35

How did CN(Cc1nc2ccccc2c(=O)[nH]1)Cc1nc2ccsc2c(=O)[nH]1 do in these assays?
WT yeast gro inh: -20; RAM network inh: 0

What do the screens show for `CN1CCN(S(=O)(=O)c2ccc(N3CCc4ccccc4C3)nc2)CC1`?
WT yeast gro inh: -20; RAM network inh: 0

What do the screens show for `O=C(CNC(=O)C1COc2ccccc2O1)N/N=C/c1ccc(O)cc1O` (centres undefined)?
WT yeast gro inh: 7; Yeast life ext: -4; RAM network inh: 2; Yeast growth inh: -38

How did O=C(Nc1sc2c(c1C(=O)O)CCCCC2)c1ccccc1 do in these assays?
WT yeast gro inh: 2; RAM network inh: 5

How did CN1/C(=C\C(=O)Nc2ccc(Br)cc2)C(C)(C)c2ccccc21 do in these assays?
WT yeast gro inh: 87*; Yeast life ext: -4; RAM network inh: 1; Yeast growth inh: -43

What do the screens show for `COC(=O)C1=C(C)N(c2cc(Cl)cc(Cl)c2)C(=O)C1`?
WT yeast gro inh: -5; Yeast life ext: -5; RAM network inh: 0; Yeast growth inh: 6

Results for COc1ccc(S(=O)(=O)n2ccc(-c3cnc(-c4ccccc4)s3)n2)cc1 ?
WT yeast gro inh: 32; Yeast life ext: -9; RAM network inh: 9.3*; Yeast growth inh: -40
